Assay results reported in ChEMBL document CHEMBL1127524, “Nitrobenzyl phosphorodiamidates as potential hypoxia-selective alkylating agents” (1994).

Assays:
[1] = tested on: HT-29; test: Cytotoxicity of compound was evaluated against HT-29 cells under aerobic conditions.; assay type: functional, Homo sapiens
Procedure, shortened: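 Human colon carcinoma HT-29 cells (α-MEM, 10% FBS), exponential growth, suspended at 1-2 × 10^5 cells/mL in glass vials; 4 h drug exposure gassed with 97% air/3% CO2; drug from DMSO, controls 1% DMSO; washed, plated, 14-day clonogenic colonies (>50 cells) counted; survival vs untreated; duplicates; IC90 from log-linear portion of survival curve.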

[2] = tested on: HT-29; test: Cytotoxicity of compound was evaluated against HT-29 cells under hypoxic conditions.; assay type: functional, Homo sapiens
Procedure, shortened: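 HT-29 cells at 1-2 × 10^7 cells/mL deoxygenated 10 min at 37 °C in gas-tight syringe, injected into medium degassed 3 h with 97% N2/3% CO2; 4 h exposure under continuous N2/CO2 gassing, run alongside aerobic arm with same drug stock; 1% DMSO controls; 14-day colony formation (>50 cells); survival vs untreated; duplicates; IC90 from log-linear survival curve.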

SMILES | LC90 [1] | LC90 [2]
CN(C)CCOC(=O)CC(OP(=O)(N(CCCl)CCCl)N(CCCl)CCCl)c1ccc([N+](=O)[O-])cc1 (stereo not given) | 55 µM | 34 µM
CN(C)CCCOC(=O)CC(OP(=O)(N(CCCl)CCCl)N(CCCl)CCCl)c1ccc([N+](=O)[O-])cc1 (stereo not given) | 95 µM | 50 µM
CCOC(=O)CC(OP(=O)(N(CCCl)CCCl)N(CCCl)CCCl)c1ccc([N+](=O)[O-])cc1 (stereo not given) | 106 µM | 13 µM
CC(OP(=O)(N(CCCl)CCCl)N(CCCl)CCCl)c1ccc([N+](=O)[O-])cc1 (stereo not given) | >2000 µM | 22 µM
O=[N+]([O-])c1ccc(COP(=O)(N(CCCl)CCCl)N(CCCl)CCCl)cc1 | 109 µM | 55 µM
